# Assay results collected from several papers.
# Target: Non-receptor tyrosine-protein kinase TNK1 (TNK1, Homo sapiens, UniProt Q13470)
# One construct used (Q13470 1-666): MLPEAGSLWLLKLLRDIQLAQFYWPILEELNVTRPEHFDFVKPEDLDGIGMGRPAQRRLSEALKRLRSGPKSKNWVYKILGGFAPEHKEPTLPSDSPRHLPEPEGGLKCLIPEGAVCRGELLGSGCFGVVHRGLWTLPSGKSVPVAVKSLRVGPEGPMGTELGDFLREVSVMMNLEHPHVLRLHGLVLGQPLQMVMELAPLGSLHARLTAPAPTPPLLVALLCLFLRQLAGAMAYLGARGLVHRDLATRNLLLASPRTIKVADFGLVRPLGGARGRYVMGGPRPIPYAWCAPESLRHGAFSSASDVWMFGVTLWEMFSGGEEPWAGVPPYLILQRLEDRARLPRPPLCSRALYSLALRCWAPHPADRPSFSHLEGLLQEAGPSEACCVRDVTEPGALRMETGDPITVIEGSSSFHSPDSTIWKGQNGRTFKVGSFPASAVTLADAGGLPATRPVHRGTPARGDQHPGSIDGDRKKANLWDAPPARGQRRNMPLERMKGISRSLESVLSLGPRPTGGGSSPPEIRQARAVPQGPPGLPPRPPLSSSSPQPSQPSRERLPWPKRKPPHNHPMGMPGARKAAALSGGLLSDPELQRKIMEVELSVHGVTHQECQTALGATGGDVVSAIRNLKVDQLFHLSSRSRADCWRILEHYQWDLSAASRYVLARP
SMILES,assay,conditions,remaining binding [%]
F[C@@H]1CCN(c2nccc(-c3cnn4ncccc34)n2)C1,binding,1 µM,87
COc1cc(-c2cn(C3CCc4c(F)cccc4N(CC(F)(F)F)C3=O)nn2)ccc1-n1cnc(C)c1 (stereo not shown),"cell-free assay, competition with immobilised ligand",1 µM,100
COc1ncc2cc3ccccc3nc2c1C#N,"cell-free assay, competition with immobilised ligand",5 µM,100
CNC(=O)c1ccc(Nc2ncc(C(F)(F)F)c(NCc3nccnc3N(C)S(C)(=O)=O)n2)cc1,"cell-free assay, competition with immobilised ligand",0.1 µM,100
O=C(Nc1c[nH]nc1C(=O)NC1CCNCC1)c1cc(F)cc(F)c1,"binding, competition with immobilised ligand",1 µM,38
CNC(=O)[C@@H]1CC[C@@H](n2c(-c3ccc4cnccc4c3)nc3ccc(C(=O)NCc4cccc(C(N)=O)c4)cc32)C1,"binding, competition with immobilised ligand",1 µM,97
CCN1CCN(Cc2ccc(C(=O)Nc3ccc(C)c(Oc4ccc5c(c4)CC(=O)N5)c3)cc2C(F)(F)F)CC1,"binding, competition with immobilised ligand",1 µM,100
O=C(c1ccc(Nc2ncc(Cl)c(-c3cc4ccccc4s3)n2)cc1)N1CCC(N2CCCC2)CC1,"binding, competition with immobilised ligand",1 µM,15
Cc1c(C(=O)O)cc(-c2ccc(C3CCNCC3)cc2)c2ccc(-c3ccc(C(F)(F)F)cc3)cc12,"binding, competition with immobilised ligand",1 µM,100
C[C@@H]1CCN(c2nccc(-c3cnn4ncccc34)n2)C1,binding,1 µM,100
Nc1ncc2c(n1)-c1c([nH]c3ccc(C#CC4CC4)cc13)CCCC2,"binding, competition with immobilised ligand",1 µM,100
c1cnn2ncc(-c3ccnc(N4CCC45COC5)n3)c2c1,binding,1 µM,100
O=C(Nc1cccnn1)N1CCC(=Cc2cccc(Oc3ccc(C(F)(F)F)cn3)c2)CC1,"cell-free assay, competition with immobilised ligand",1 µM,98
COc1cnc(Nc2cccc(S(N)(=O)=O)c2)nc1N1CCN(c2ccccc2)C(=O)C1,"binding, competition with immobilised ligand",1 µM,100
N[C@@H]1CCN(c2nccc(-c3cnn4ncccc34)n2)C1,binding,1 µM,100
Cc1noc([C@H]2C[C@@H](c3ccc(C(F)(F)F)cc3)CN(C(=O)N3CCS(=O)(=O)C3)C2)n1,"cell-free assay, competition with immobilised ligand",1 µM,100
CN(C)c1nccc(-c2cnn3ncccc23)n1,binding,1 µM,67
O=C(NCCCN1CCOCC1)c1ccc(Nc2ncc(Cl)c(-c3ccc(Cl)s3)n2)cc1,"binding, competition with immobilised ligand",1 µM,36
CNC(=O)Nc1ccc2c(c1)CC[C@@]21OC(=O)N(CC(=O)N(Cc2ccc(F)cc2)[C@@H](C)C(F)(F)F)C1=O,"cell-free assay, competition with immobilised ligand",1 µM,86
C[C@@H](c1ccc(-n2cnc3c(N)ncnc32)cc1)N1CCc2nn(C)c(Cc3ccccc3)c2C1=O,"binding, competition with immobilised ligand",0.1 µM,47
CN(C)c1nccc(-c2cnc3ncccn23)n1,binding,1 µM,100
Cc1cnc(Nc2ccc(C(=O)N3CCC(N4CCCC4)CC3)cc2)nc1-c1cc2ccccc2s1,"binding, competition with immobilised ligand",1 µM,13
